Assay results: ChEMBL document CHEMBL1154778, “Synthesis and biological evaluation of C-5 methyl substituted 4-arylthio and 4-aryloxy-3-Iodopyridin-2(1H)-one type anti-HIV agents” (J Med Chem, 2009)

Columns and labels:
[1] = system: Human immunodeficiency virus 1; assay: Antiviral activity against HIV-1 LAI harboring wild type reverse transcriptase infected in human MT4 cells after 5 days by MTT assay; format: functional, organism-based; details: Human immunodeficiency virus 1, LAI, MT4, 120 h
Outline: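 MT4 cells were kept in RPMI 1640 with 10% fetal calf serum and antibiotics at 37 °C, 5% CO2. A range of compound concentrations was incubated with HIV-1 LAI at 200 CCID50/well and 30000 MT4 cells/well for 5 days at 37 °C. Cell viability was read by MTT, and IC50 was the concentration giving 50% infection versus the drug-free control.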

[2] = Selectivity index, ratio of CC50 for human MT4 cells to IC50 for HIV-1 LAI harboring wild type reverse transcriptase infected in human MT4 cells; format: functional
Outline: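 Cytotoxicity was measured in mock-infected MT4 cultures (30000 cells/well) given the same compound concentration range, run in parallel with the infected cultures for 5 days at 37 °C, 5% CO2, with MTT viability. CC50 was the concentration reducing viability by 50% versus the drug-free control. SI was CC50 divided by IC50 against HIV-1 LAI.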

[3] = system: Human immunodeficiency virus 1; assay: Antiviral activity against HIV1 HXB2 harboring K103N mutant reverse transcriptase infected in human MT4 cells after 5 days by MTT assay; format: functional, organism-based; details: Human immunodeficiency virus 1, HXB2, MT4, 120 h
Outline: (§1)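 Mutant viruses were made by recombining the mutant PR-RT sequence into a PR-RT-deleted HIV-1 HXB2 proviral clone. MT4 cells were grown in RPMI 1640 with 10% FCS and antibiotics. Virus at 200 CCID50/well and 30000 cells/well were incubated with varied compound concentrations for 5 days at 37 °C, 5% CO2. MTT viability gave IC50, the concentration giving 50% infection versus the drug-free control.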

[4] = system: Human immunodeficiency virus 1; assay: Antiviral activity against HIV1 HXB2 harboring Y181C mutant reverse transcriptase infected in human MT4 cells after 5 days by MTT assay; format: functional, organism-based; details: Human immunodeficiency virus 1, HXB2, MT4, 120 h; outline: as §1
[5] = system: Human immunodeficiency virus 1; assay: Antiviral activity against HIV1 HXB2 harboring Y188L mutant reverse transcriptase infected in human MT4 cells after 5 days by MTT assay; format: functional, organism-based; details: Human immunodeficiency virus 1, HXB2, MT4, 120 h; outline: as §1

Row | SMILES | IC50 [1] | Ratio CC50/IC50 [2] | IC50 [3] | IC50 [4] | IC50 [5]
1 | Cc1cc(C)cc(Oc2c(CSCc3ccccc3)c(C)[nH]c(=O)c2I)c1 | 6.3 nM | >15849 | 7.94 nM | 15.8 nM | 31.6 nM
2 | Cc1cc(C)cc(Oc2c(-n3ccnc3C#N)c(C)[nH]c(=O)c2I)c1 | 6.3 nM | >15848 | 12.5 nM | 39.8 nM | 125 nM
3 | Cc1cc(C)cc(Oc2c(COCc3cccs3)c(C)[nH]c(=O)c2I)c1 | 6.3 nM | >15849 | 6.3 nM | 31.6 nM | 50.1 nM
4 | Cc1cc(C)cc(Oc2c(CSCc3nccs3)c(C)[nH]c(=O)c2I)c1 | 7.94 nM | >12589 | 25.1 nM | 39.8 nM | 2000 nM
5 | Cc1cc(C)cc(Oc2c(CO)c(C)[nH]c(=O)c2I)c1 | 5 nM | >19953 | 158 nM | 158 nM | 3160 nM
6 | Cc1cc(C)cc(Oc2c(COCc3ccc(F)cc3)c(C)[nH]c(=O)c2I)c1 | 7.94 nM | >12589 | 7.94 nM | 25.1 nM | 79.4 nM
7 | Cc1cc(C)cc(Oc2c(CSCC(C)C)c(C)[nH]c(=O)c2I)c1 | 7.94 nM | >12589 | 25.1 nM | 50.1 nM | 794 nM
8 | Cc1cc(C)cc(Oc2c(CN3CCOC(CC#N)C3)c(C)[nH]c(=O)c2I)c1 (stereo not given) | 6.3 nM | >15849 | 6.3 nM | 31.6 nM | 100 nM
9 | Cc1cc(C)cc(Oc2c(CN3CCC(OC(N)=O)CC3)c(C)[nH]c(=O)c2I)c1 | 6.3 nM | 7943 | 1.99 nM | 25.1 nM | 50.1 nM
10 | CCS(=O)(=O)Cc1c(C)[nH]c(=O)c(I)c1Oc1cc(C)cc(C)c1 | 7.94 nM | >12589 | 39.8 nM | 158 nM | 794 nM
11 | Cc1cc(C)cc(Oc2c(COCc3ccccc3)c(C)[nH]c(=O)c2I)c1 | 7.94 nM | >12589 | 31.6 nM | 31.6 nM | 125 nM
12 | Cc1cc(C)cc(Oc2c(COCc3ccsc3)c(C)[nH]c(=O)c2I)c1 | 5 nM | >19953 | 25.1 nM | 25.1 nM | 100 nM
13 | Cc1cc(C)cc(Oc2c(CN3CCCC(C#N)C3)c(C)[nH]c(=O)c2I)c1 (stereo not given) | 3.98 nM | 19953 | 6.3 nM | 31.6 nM | 199 nM
14 | Cc1cc(C)cc(Oc2c(CN3CCSCC3)c(C)[nH]c(=O)c2I)c1 | 6.3 nM | >15849 | 7.94 nM | 39.8 nM | 125 nM
15 | Cc1cc(C)cc(Oc2c(COCC3CCCO3)c(C)[nH]c(=O)c2I)c1 (stereo not given) | 7.94 nM | >12589 | 31.6 nM | 39.8 nM | 501 nM
16 | Cc1cc(C)cc(Oc2c(CSC3CCCC3)c(C)[nH]c(=O)c2I)c1 | 10 nM | >10000 | 31.6 nM | 100 nM | 630 nM
17 | Cc1cc(C)cc(Oc2c(Cn3cncc3C)c(C)[nH]c(=O)c2I)c1 | 5.01 nM | >19952 | 10 nM | 31.6 nM | 125 nM
18 | CCOC(=O)CC1CN(Cc2c(C)[nH]c(=O)c(I)c2Oc2cc(C)cc(C)c2)CCO1 (stereo not given) | 6.3 nM | >15849 | 1.99 nM | 25.1 nM | 50.1 nM
19 | Cc1cc(C)cc(Oc2c(Cn3ccc(N)n3)c(C)[nH]c(=O)c2I)c1 | 7.9 nM | >12589 | 39.8 nM | 39.8 nM | 125 nM
20 | Cc1cc(C)cc(Sc2c(Cn3cnc(-c4ccccc4)n3)c(C)[nH]c(=O)c2I)c1 | 6.3 nM | >15849 | 7.94 nM | 10 nM | 39.8 nM
21 | Cc1cc(C)cc(Sc2c(CSc3nccs3)c(C)[nH]c(=O)c2I)c1 | 5.01 nM | 15849 | 7.94 nM | 199 nM | 3160 nM
22 | Cc1cc(C)cc(Sc2c(CN(C)Cc3ccco3)c(C)[nH]c(=O)c2I)c1 | 6.3 nM | >15849 | 15.8 nM | 50.1 nM | 794 nM

Row | SMILES | IC50 [1] | Ratio CC50/IC50 [2] | IC50 [3] | IC50 [4] | IC50 [5]
23 | Cc1cc(C)cc(Sc2c(CN3CCC(C(N)=O)CC3)c(C)[nH]c(=O)c2I)c1 | 5.01 nM | >19953 | 10 nM | 158 nM | 1260 nM
24 | Cc1cc(C)cc(Sc2c(CSCC(C)C)c(C)[nH]c(=O)c2I)c1 | 7.94 nM | >12589 | 10 nM | 199 nM | 2510 nM
25 | Cc1cc(C)cc(Sc2c(CSC(C)C)c(C)[nH]c(=O)c2I)c1 | 7.94 nM | >12589 | 31.6 nM | 630 nM | 3160 nM
26 | COCC1CCN(Cc2c(C)[nH]c(=O)c(I)c2Sc2cc(C)cc(C)c2)CC1 | 5.01 nM | 7943 | 19.9 nM | 630 nM | 3160 nM
27 | COC1CCCN(Cc2c(C)[nH]c(=O)c(I)c2Sc2cc(C)cc(C)c2)C1 (stereo not given) | 5.01 nM | >19953 | 3.16 nM | 25.1 nM | 125 nM
28 | Cc1cc(C)cc(Sc2c(Cn3cnc(C)c3/C=N/O)c(C)[nH]c(=O)c2I)c1 | 6.3 nM | >15849 | 158 nM | 1260 nM | 3160 nM
29 | Cc1cc(C)cc(Sc2c(Cn3nc(CC#N)nc3C)c(C)[nH]c(=O)c2I)c1 | 5.01 nM | >19953 | 25.1 nM | 39.8 nM | 199 nM
30 | Cc1cc(C)cc(Sc2c(Cc3ccc[nH]3)c(C)[nH]c(=O)c2I)c1 | 3.98 nM | >25119 | 0.5 nM | 10 nM | 50.1 nM
31 | COC1CCN(Cc2c(C)[nH]c(=O)c(I)c2Sc2cc(C)cc(C)c2)CC1 | 3.98 nM | 10000 | 12.5 nM | 199 nM | 2000 nM
32 | Cc1cc(C)cc(Sc2c(CSCc3ccco3)c(C)[nH]c(=O)c2I)c1 | 6.3 nM | >12589 | 5.01 nM | 39.8 nM | 1000 nM
33 | Cc1cc(C)cc(Oc2c(CN3CCSC3)c(C)[nH]c(=O)c2I)c1 | 6.3 nM | >15848 | 15.8 nM | 39.8 nM | 251 nM
34 | Cc1cc(C)cc(Oc2c(CSCC3CCCO3)c(C)[nH]c(=O)c2I)c1 (stereo not given) | 7.94 nM | >12589 | 25.6 nM | 63 nM | 158 nM
35 | Cc1cc(C)cc(Oc2c(Cn3cccn3)c(C)[nH]c(=O)c2I)c1 | 5.01 nM | >19952 | 6.3 nM | 31.6 nM | 316 nM
36 | Cc1cc(C)cc(Oc2c(CSC(C)C)c(C)[nH]c(=O)c2I)c1 | 5 nM | >19953 | 12.5 nM | 39.8 nM | 316 nM
37 | COC1CCCN(Cc2c(C)[nH]c(=O)c(I)c2Oc2cc(C)cc(C)c2)C1 (stereo not given) | 6.3 nM | >15849 | 6.3 nM | 15.8 nM | 39.8 nM
38 | Cc1cc(C)cc(Oc2c(CN(C)Cc3ccco3)c(C)[nH]c(=O)c2I)c1 | 5.01 nM | 12589 | 31.6 nM | 39.8 nM | 251 nM
39 | Cc1cc(C)cc(Sc2c(CN3CCC(O)CC3)c(C)[nH]c(=O)c2I)c1 | 5.01 nM | >19953 | 12.5 nM | 316 nM | 3980 nM
40 | Cc1cc(C)cc(Sc2c(CN3CCCCC3)c(C)[nH]c(=O)c2I)c1 | 6.3 nM | >15849 | 31.6 nM | 794 nM | 7940 nM
41 | Cc1cc(C)cc(Oc2c(Cn3cc(Br)cn3)c(C)[nH]c(=O)c2I)c1 | 7.94 nM | >12589 | 7.94 nM | 31.6 nM | 100 nM
42 | Cc1cc(C)cc(Oc2c(Cn3cncc3-c3ccccc3)c(C)[nH]c(=O)c2I)c1 | 6.3 nM | >15858 | 7.94 nM | 31.6 nM | 31.6 nM
43 | Cc1cc(C)cc(Oc2c(CNC(=O)c3cc4ccccc4o3)c(C)[nH]c(=O)c2I)c1 | 6.3 nM | >15849 | 199 nM | 31.6 nM | 158 nM
44 | COCCC1CN(Cc2c(C)[nH]c(=O)c(I)c2Sc2cc(C)cc(C)c2)CCO1 (stereo not given) | 3.98 nM | 12589 | 5.01 nM | 63 nM | 398 nM
